In PMC6459613 (ACS chemical biology, 2012):
Several values for one entry are separate records, joined by “and”; a condition that tells them apart may be missing. Equal values may be shown once. Each block holds one compound with its values, some of them ahead of it.

Assays:
GST-JNK1 = details: read-out: IC50 for displacing biotinylated pepJIP1 from GST-JNK1; cited from earlier work
JNK2α2 in HEK293T cells = assay: Western blot in HEK293T cells transfected with WT-JNK2α2; format: cell-based; details: for JNK2α2 autophosphorylation: HEK293T over-expressing JNK2α2, without anisomycin
Summary of the method: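 HEK293T cells were transfected with wild-type JNK2α2 or empty pcDNA3 vector. They were treated with DMSO or varying test compound concentrations without anisomycin, or with an ATP-competitive reference JNK inhibitor with and without anisomycin. Western blots assessed JNK2α2 autophosphorylation and c-Jun phosphorylation, from which an ED50 was estimated.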

JNK [1] = details: read-out: in-vitro cell-free IC50; ATP-competitive; cited from earlier work
[2] = test system: JNK activity in Jurkat T cells; details: cited from earlier work
RAW264.7 cells = details: LPS-stimulated RAW264.7 cells; cited from earlier work
MDA-MB-231 cells [3] = assay: Cell viability monitored during migration and wound assays; format: cell-based, human; details: for cell viability during the migration assay: transwell assay, 50 and 100 μM; for cell viability during the wound assay: up to 200 μM
[4] = test system: JNK pathway in HEK293 cells; assay: Western blot of phospho-JNK and phospho-c-Jun in anisomycin-treated HEK293 cells; format: cell-based; details: for activation (phosphorylation) of JNK isoforms / phosphorylation of c-Jun (phospho-Ser-63): HEK293, 5-100 μM, 12 hours, then anisomycin
Summary of the method: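 HEK293 cells were pretreated for 12 hours with DMSO or test compound at 5-100 μM. The JNK pathway was then induced with anisomycin (50-100 nM) for 5-10 minutes before lysis. Western blots detected phospho-JNK and phospho-c-Jun, and an ED50 was estimated.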

MDA-MB-231 cells [5] = assay: Transwell chemotactic cell migration assay; format: cell-based, human; details: for inhibition of migration: overnight, migration in response to serum
Summary of the method: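 Chemotactic migration of MDA-MB-231 cells was measured in transwells. Cells were treated overnight with DMSO or test compound at 50 or 100 μM, and viability was monitored. Migrated cells on the membrane underside were stained with crystal violet. Three independent repeats.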

ERK2 pathway = assay: ERK pathway specificity in HEK293 cells, EGF induced; format: cell-based; details: 100 μM
Summary of the method: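 HEK293 cells received DMSO or test compound (0-100 μM) for 12 hours. The ERK pathway was then induced with 50 ng EGF for 5-10 minutes and cells were lysed. Lysates were run on 10% SDS-PAGE and western blotted for phospho-ERK and phospho-p90RSK.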

JNK1 = JNK1 (Homo sapiens, UniProt P45983); assay: Phosphorylation of GST-c-Jun; format: biochemical
JNK1, sequence (P45983 whole entry, canonical isoform): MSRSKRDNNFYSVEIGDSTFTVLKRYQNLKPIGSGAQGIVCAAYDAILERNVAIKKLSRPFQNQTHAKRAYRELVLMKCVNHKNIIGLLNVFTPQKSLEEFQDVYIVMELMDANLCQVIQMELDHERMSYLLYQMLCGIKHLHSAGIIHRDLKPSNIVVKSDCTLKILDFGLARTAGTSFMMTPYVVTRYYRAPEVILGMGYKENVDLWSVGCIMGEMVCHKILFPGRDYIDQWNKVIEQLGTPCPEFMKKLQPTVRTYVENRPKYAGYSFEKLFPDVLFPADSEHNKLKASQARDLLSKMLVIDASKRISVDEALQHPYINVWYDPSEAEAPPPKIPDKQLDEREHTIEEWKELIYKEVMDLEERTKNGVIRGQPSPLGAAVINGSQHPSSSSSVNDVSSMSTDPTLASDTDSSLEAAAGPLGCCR
Summary of the method: (§1)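 Activated JNK isoforms phosphorylated GST-c-Jun (1-221) at 2 μM across a dose range of test compound. Dose-response data were fitted to V0 = V00 − V00·i/(i+K50) + V′, where K50 is the half-maximal concentration and V′ is the residual rate at saturating inhibitor.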

JNK2α2 (C163A) = assay: c-Jun phosphorylation in HEK293T cells transfected with JNK2α2; format: cell-based; details: 0-100 μM
Summary of the method: (§2)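 HEK293T cells were transfected with JNK2α2 DRS mutants (Y130A or C163A) or empty pcDNA3 vector and treated with test compound (0–100 μM). Western blots tracked JNK autophosphorylation and c-Jun phosphorylation, compared with non-transfected cells. Results are representative of three independent experiments.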

JNK3 = JNK3 (Homo sapiens, UniProt P53779); assay: Phosphorylation of GST-c-Jun; format: biochemical
JNK3, sequence (P53779 whole entry): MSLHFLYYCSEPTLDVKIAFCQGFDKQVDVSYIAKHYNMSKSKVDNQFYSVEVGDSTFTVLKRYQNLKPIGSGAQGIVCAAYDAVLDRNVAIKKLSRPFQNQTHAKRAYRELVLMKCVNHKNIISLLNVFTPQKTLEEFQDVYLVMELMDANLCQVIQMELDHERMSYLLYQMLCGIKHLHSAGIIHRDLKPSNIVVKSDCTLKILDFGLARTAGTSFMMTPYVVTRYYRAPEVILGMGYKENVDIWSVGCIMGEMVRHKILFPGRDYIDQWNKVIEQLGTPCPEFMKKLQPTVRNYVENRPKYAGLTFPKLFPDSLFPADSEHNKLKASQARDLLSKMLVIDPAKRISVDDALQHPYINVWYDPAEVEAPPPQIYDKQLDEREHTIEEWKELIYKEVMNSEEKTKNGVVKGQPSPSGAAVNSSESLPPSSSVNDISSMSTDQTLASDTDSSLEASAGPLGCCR
Summary of the method: as §1

p38MAPKδ = p38MAPKδ (Homo sapiens, UniProt O15264); assay: MAP kinase selectivity assay, p38MAPKδ; format: biochemical
p38MAPKδ, sequence (O15264 whole entry): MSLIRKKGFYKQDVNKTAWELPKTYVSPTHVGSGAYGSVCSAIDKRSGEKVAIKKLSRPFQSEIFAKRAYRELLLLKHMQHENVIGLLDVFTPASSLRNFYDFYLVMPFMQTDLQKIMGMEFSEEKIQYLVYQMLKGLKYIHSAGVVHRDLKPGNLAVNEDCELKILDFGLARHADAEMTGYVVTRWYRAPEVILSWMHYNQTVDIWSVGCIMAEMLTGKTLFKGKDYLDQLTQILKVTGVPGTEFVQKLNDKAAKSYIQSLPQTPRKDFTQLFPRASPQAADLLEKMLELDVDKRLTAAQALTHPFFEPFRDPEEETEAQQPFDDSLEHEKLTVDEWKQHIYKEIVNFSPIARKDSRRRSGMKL

[6] = test system: Akt phosphorylation mediated by JNK2α2; assay: Akt phosphorylation at Ser-473 in HEK293T cells transfected with WT-JNK2α2; format: cell-based; details: HEK293T transfected with WT-JNK2α2, without anisomycin
Summary of the method: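 Wild-type JNK2α2 was transfected into HEK293T cells. Cells were exposed to DMSO vehicle or a series of test compound concentrations, with no anisomycin stimulation. Akt activation was followed as phosphorylation at Ser-473.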

p38MAPKβ = p38MAPKβ (Homo sapiens, UniProt Q15759); assay: MAP kinase selectivity assay, p38MAPKβ; format: biochemical
p38MAPKβ, sequence (Q15759 whole entry): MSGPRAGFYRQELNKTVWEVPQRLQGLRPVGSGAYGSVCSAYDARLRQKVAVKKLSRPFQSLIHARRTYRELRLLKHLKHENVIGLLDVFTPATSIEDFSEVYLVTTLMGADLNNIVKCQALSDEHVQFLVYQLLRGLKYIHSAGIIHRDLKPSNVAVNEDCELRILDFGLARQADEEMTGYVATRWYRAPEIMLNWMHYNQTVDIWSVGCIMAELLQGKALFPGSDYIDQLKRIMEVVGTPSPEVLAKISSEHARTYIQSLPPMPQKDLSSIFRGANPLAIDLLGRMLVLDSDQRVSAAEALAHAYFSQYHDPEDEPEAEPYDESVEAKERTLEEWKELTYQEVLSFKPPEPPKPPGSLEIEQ

ERK2 = ERK2 (Homo sapiens, UniProt P28482); assay: MAP kinase selectivity assay, ERK2; format: biochemical
ERK2, sequence (P28482 whole entry, species assumed): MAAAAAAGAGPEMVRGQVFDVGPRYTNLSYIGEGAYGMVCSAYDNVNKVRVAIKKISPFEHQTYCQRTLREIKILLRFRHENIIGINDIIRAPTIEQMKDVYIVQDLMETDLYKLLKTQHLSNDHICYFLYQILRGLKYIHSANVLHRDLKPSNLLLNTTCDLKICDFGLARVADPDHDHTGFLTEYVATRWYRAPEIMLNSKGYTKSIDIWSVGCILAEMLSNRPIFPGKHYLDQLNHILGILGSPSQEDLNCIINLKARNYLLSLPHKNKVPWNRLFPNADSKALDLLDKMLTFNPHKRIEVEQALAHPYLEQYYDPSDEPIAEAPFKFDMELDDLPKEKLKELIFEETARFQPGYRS

MDA-MB-231 cells [7] = assay: Scratch wound closure assay; format: cell-based, human; details: 100 and 200 μM, 24 hrs post-wounding
Summary of the method: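 MDA-MB-231 cells were pretreated with graded concentrations of test compound. A scratch wound was then made and medium was replaced with 1% FBS-containing medium. Wound closure was measured at 0 and 24 h post-wounding, with viability checked alongside. Three independent experiments.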

ERK1 = ERK1 (Homo sapiens, UniProt P27361); assay: MAP kinase selectivity assay, ERK1; format: biochemical
ERK1, sequence (P27361 whole entry, species assumed): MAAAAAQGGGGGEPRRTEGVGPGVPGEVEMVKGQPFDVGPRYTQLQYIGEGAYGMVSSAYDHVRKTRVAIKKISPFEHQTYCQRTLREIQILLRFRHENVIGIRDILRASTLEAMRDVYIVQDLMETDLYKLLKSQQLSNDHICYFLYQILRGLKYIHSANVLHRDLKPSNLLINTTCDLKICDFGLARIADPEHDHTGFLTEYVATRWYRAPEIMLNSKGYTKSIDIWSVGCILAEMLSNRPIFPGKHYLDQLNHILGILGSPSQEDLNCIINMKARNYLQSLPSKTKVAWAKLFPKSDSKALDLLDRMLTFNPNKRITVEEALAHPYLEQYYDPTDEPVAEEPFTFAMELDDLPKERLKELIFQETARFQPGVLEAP

JNK [8] = assay: Steady-state kinetic analysis of c-Jun phosphorylation; format: biochemical; details: partial competitive inhibition model
Summary of the method: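 Initial velocities were measured with c-Jun varied at 0.63-20 μM and test compound fixed at several levels (0-50 μM), with saturating MgATP at 0.5 mM. Rates came from linear least-squares fits of product versus time. Double-reciprocal plots were checked for linearity. Data were fitted by nonlinear least squares to a partial competitive inhibition equation.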

[9] = test system: activated JNK1, JNK2 and JNK3; format: biochemical; details: read-out: IC50 values; range over JNK1, JNK2 and JNK3; GST-c-Jun 2 μM
Summary of the method: as §1

p38MAPKγ = p38MAPKγ (Homo sapiens, UniProt P53778); assay: MAP kinase selectivity assay, p38MAPKγ; format: biochemical
p38MAPKγ, sequence (P53778 whole entry): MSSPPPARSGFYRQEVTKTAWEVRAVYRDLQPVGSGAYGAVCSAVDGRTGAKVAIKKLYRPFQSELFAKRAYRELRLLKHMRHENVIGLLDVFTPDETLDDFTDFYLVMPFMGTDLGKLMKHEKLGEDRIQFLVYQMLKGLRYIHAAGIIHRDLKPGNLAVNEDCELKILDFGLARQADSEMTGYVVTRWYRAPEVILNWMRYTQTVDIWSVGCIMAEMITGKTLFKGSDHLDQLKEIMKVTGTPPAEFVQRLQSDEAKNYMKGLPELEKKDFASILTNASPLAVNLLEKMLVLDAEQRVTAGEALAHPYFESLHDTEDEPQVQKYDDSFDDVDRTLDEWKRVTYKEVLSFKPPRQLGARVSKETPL

WT-MKK7 = WT-MKK7 (Homo sapiens, UniProt P45983); assay: Phosphorylation of inactive JNK1 by active MKK7; format: biochemical
WT-MKK7, sequence (P45983 whole entry): as the sequence (P45983 whole entry, canonical isoform) above

WT-MKK4 = WT-MKK4 (Homo sapiens, UniProt P45983); assay: Phosphorylation of inactive JNK1 by active MKK4; format: biochemical
WT-MKK4, sequence (P45983 whole entry): as the sequence (P45983 whole entry, canonical isoform) above

JNK2α2 (Y130A) = assay: c-Jun phosphorylation in HEK293T cells transfected with JNK2α2; format: cell-based; details: 0-100 μM
Summary of the method: as §2

Compound: O=c1[nH]nc(Sc2ncc([N+](=O)[O-])s2)n1-c1ccc2c(c1)OCCO2 [BI-78D3]
- IC50 (GST-JNK1): 500 nM

Compound: Oc1c2ccccc2c2c3c(cccc13)N=N2 [SP600125, reference compound]
- JNK2α2 phosphorylation in cells stimulated using anisomycin (JNK2α2 in HEK293T cells; HEK293T over-expressing JNK2α2, with anisomycin): no longer able to inhibit
- JNK2α2 autophosphorylation (JNK2α2 in HEK293T cells): autophosphorylation was inhibited
- IC50 (JNK [1]): 40 to 100 nM
- ED50 for JNK activity [2]: ~10000 nM

Compound: COc1cc([C@H]2O[C@H](c3ccc4c(c3)OCO4)[C@H](C)[C@H]2C)ccc1O[C@H](C)[C@@H](O)c1ccc2c(c1)OCO2 [saucerneol F]
- nitric oxide (NO) production (RAW264.7 cells): inhibits nitric oxide (NO) production in a dose-dependent manner

Compound: (+)-zuonin A
- cell viability during the migration assay (MDA-MB-231 cells [3]): unaffected
- cell viability during the wound assay (MDA-MB-231 cells [3]): unaffected
- activation (phosphorylation) of JNK isoforms [4]: inhibits neither JNK activation nor c-Jun phosphorylation
- phosphorylation of c-Jun (phospho-Ser-63) [4]: inhibits neither JNK activation nor c-Jun phosphorylation
- effect on cell migration (MDA-MB-231 cells [5]; 50 and 100 μM): able to mildly suppress cell migration

- % Inhibition at Saturating (−)-zuonin A (200 μM) (JNK1; 200 μM): 75%
- IC50 (JNK1; GST-c-Jun 2 μM): 1700 ± 260 nM
- % Inhibition at Saturating (−)-zuonin A (200 μM) (JNK3; 200 μM): 73%
- IC50 (JNK3; GST-c-Jun 2 μM): 1740 ± 160 nM
- IC50 (p38MAPKδ): > 200000 nM
- % Inhibition at Saturating (−)-zuonin A (200 μM) (p38MAPKδ; 200 μM): 10%
- % Inhibition at Saturating (−)-zuonin A (200 μM) (p38MAPKβ): 15%
- IC50 (ERK2): > 200000 nM
- % Inhibition at Saturating (−)-zuonin A (200 μM) (ERK2; 200 μM): 10%
- IC50 (ERK1): > 200000 nM
- % Inhibition at Saturating (−)-zuonin A (200 μM) (ERK1; 200 μM): 10%
- IC50 [9]: 1700 to 2900 nM
- IC50 (p38MAPKγ): > 200000 nM
- % Inhibition at Saturating (−)-zuonin A (200 μM) (p38MAPKγ; 200 μM): 10%
- % Inhibition at Saturating (−)-zuonin A (200 μM) (WT-MKK7; 200 μM, phosphorylation of JNK): 50%
- IC50 (WT-MKK7; inhibits the phosphorylation of JNK (inactive JNK1) by MKK7): 1990 ± 150 nM
- % Inhibition at Saturating (−)-zuonin A (200 μM) (WT-MKK4; 200 μM, phosphorylation of JNK): 77%
- IC50 (WT-MKK4; inhibits the phosphorylation of JNK (inactive JNK1) by MKK4): ~1800 nM and 1800 nM
Compound: (−)-zuonin A
- phosphorylation of ERK or its protein substrate p-90RSK (ERK2 pathway): no effect
- sensitivity of c-Jun phosphorylation (JNK2α2 (C163A)): unresponsive
- Akt phosphorylation (Ser-473) mediated by JNK2α2 [6]: able to inhibit Akt phosphorylation
- cell viability during the migration assay (MDA-MB-231 cells [3]): unaffected
- cell viability during the wound assay (MDA-MB-231 cells [3]): unaffected
- JNK2α2 autophosphorylation (JNK2α2 in HEK293T cells): unable to inhibit JNK2α2 autophosphorylation even at a concentration of 100 μM
- ED50 for phosphorylation of c-Jun mediated by over-expressed JNK2α2 (JNK2α2 in HEK293T cells; HEK293T, without anisomycin): approximately 25 μM
- wound closure (MDA-MB-231 cells [7]): sufficient to inhibit wound closure
- activation (phosphorylation) of JNK isoforms [4]: blunts the activation of the JNK isoforms in cells in a dose-dependent manner
- phosphorylation of c-Jun (phospho-Ser-63) [4]: clearly blunted
- ED50 for inhibiting JNK phosphorylation ([4]; HEK293 cells, stimulation by anisomycin): around 25 μM
- α (factor by which affinity of JNK for c-Jun is weakened) (JNK [8]): ~5
- β (effect on kcat) (JNK [8]): 1
- inhibition of migration (MDA-MB-231 cells [5]; 50 μM): approximately 45%
- inhibition of migration (MDA-MB-231 cells [5]; 100 μM): ~80%
- sensitivity of c-Jun phosphorylation (JNK2α2 (Y130A)): more sensitive
